The target in data set [1] is 72 kDa type IV collagenase (Homo sapiens, UniProt P08253). Kind of data set: Inhibition of recombinant human MMP2 catalytic domain (Tyr110 to Asp452 residues) preincubated for 45 mins followed by […] substrate addition by fluorescence assay. Summed up:
(§1)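 Fluorometric kit assay: enzyme added to assay buffer equilibrated to 37 °C, then inhibitor (NNGH as kit control) added and preincubated 45 min at 37 °C; fluorogenic substrate added to start reaction; fluorescence read at Ex/Em 328/420 nm.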

Data set [2] concerns the target Matrix metalloproteinase-9 (Homo sapiens, UniProt P14780). Kind of data set: Inhibition of recombinant human MMP9 (Phe107 to Pro449 residues) expressed in Escherichia coli preincubated for 45 mins followed by […] substrate addition by fluorescence assay. Summed up: as §1
Data set [3] has as its system A549. Kind of data set: Antiproliferative activity against human A549 cells after 48 hrs by MTT assay. It counts as functional, cell-based. The following applies: A549, 48 h. Summed up:
(§2)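 Cells grown in RPMI1640 with 10% FBS at 37 °C, 5% CO₂; plated 5000 per well, 4 h attachment, then exposed to a range of compound concentrations for 48 h. 0.5% MTT added for 4 h, formazan dissolved in DMSO, absorbance read at 570 nm.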
Background: Tetrazolium dyes change colour on reduction, which living cells bring about.

Data set [4] in a line: Antiproliferative activity against human ES2 cells after 48 hrs by MTT assay. It counts as functional, cell-based. Conditions: ES-2, 48 h. The gist of the method:
as §2

The test system of data set [5] is HeLa. Kind of data set: Antiproliferative activity against human HeLa cells after 48 hrs by MTT assay. Type of data set: functional, cell-based. Summed up: as §2
For data set [6], the system named is K562. Put plainly: Antiproliferative activity against human K562 cells after 48 hrs by MTT assay. Type of data set: functional, cell-based. Conditions: K562, 48 h. The gist of the method: as §2
Data set [7] relates to MCF7. Put plainly: Antiproliferative activity against human MCF7 cells after 48 hrs by MTT assay. Type of data set: functional, cell-based. Conditions: MCF7, 48 h. Summed up: as §2
For data set [8], the system named is MDA-MB-231. Kind of data set: Antiproliferative activity against human MDA-MB-231 cells after 48 hrs by MTT assay. It counts as functional, cell-based. The following applies: MDA-MB-231, 48 h. Summed up:
as §2

Data set [9] concerns HeLa. Kind of data set: Anticlonogenic activity against human HeLa cells treated for 24 hrs measured after 2 weeks by crystal violet staining based inverted microscopic method. Type of data set: functional, cell-based. Summed up:
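HeLa cells seeded at 500 per well, exposed to compound 24 h, then grown 2 weeks at 37 °C, 5% CO₂. Washed with PBS, methanol-fixed 15 min, stained 0.1% crystal violet 10 min; colonies of more than 50 cells counted under inverted microscope to give inhibition rate.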

The test system of data set [10] is HeLa. Put plainly: Anti-invasive activity against human HeLa cells at 1 uM after 24 hrs using crystal violet staining by inverted microscopic based transwell chamber assay. It counts as functional, cell-based. Summed up: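 Transwell chambers, 8 μm pore, upper side precoated with Matrigel. 1×10⁵ HeLa cells seeded with compound (1 μM) in RPMI1640 with 1% FBS; lower chamber 10% FBS as chemoattractant. After 24 h at 37 °C, non-invaded cells swabbed off; membranes methanol-fixed 10 min, stained 0.5% crystal violet, counted microscopically.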

Data set [11] in a line: Cytotoxicity against HUVEC after 48 hrs by MTT assay. The following applies: human, HUVEC cells. It counts as cell-based. Summed up:
as §2

Data set [12] has as its system HUVEC. Put plainly: Anti-angiogenic activity against HUVEC assessed as reduction in tube formation at 1 uM after 8 hrs by inverted microscopic method. It counts as functional, cell-based. The following applies: Homo sapiens. Summed up: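 Matrigel-coated wells gelled 30 min at 37 °C, 5% CO₂; 1×10⁵ HUVECs per well seeded in growth medium together with compound at 1 μM, vehicle control included. Incubated 8 h at 37 °C, 5% CO₂; capillary-like tube networks imaged under inverted microscope and quantified.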

Data set [13] concerns Thoracic aorta. Kind of data set: Anti-angiogenic activity against Sprague-Dawley rat thoracic aorta assessed as reduction in microvessel outgrowth arising fron aortic rings at 5 uM after 6 days by inverted microscopic method. It counts as functional, tissue-based. The gist of the method:
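Thoracic aortas from 6-week-old male Sprague Dawley rats, perivascular tissue removed, cut into ~1 mm rings and embedded in Matrigel-coated wells. Rings treated with compound at 5 μM, vehicle control included, 6 days at 37 °C, 5% CO₂. Microvessel outgrowth imaged by inverted microscope; inhibition rate counted.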

In data set [14] the test system is HeLa. Put plainly: Nitric oxide releasing activity in human HeLa cells assessed as nitrite accumulation at 100 uM after 5 hrs by Griess reagent based colorimetric assay. Type of data set: ADME, cell-based. Summed up:
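HeLa cells (1×10⁵ per well) incubated 5 h with compound at 100 μM. Cell-free supernatant mixed 1:1 with Griess reagent for 10 min; absorbance at 540 nm; nitrite quantified against NaNO₂ standard curve.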
(The Griess reaction detects nitrite, a stable product of nitric oxide.)

Data set [15] deals with HeLa. Kind of data set: Antimigratory activity against human HeLa cells at 1 uM after 24 hrs using crystal violet staining by inverted microscopic based transwell chamber assay. Type of data set: functional, cell-based. The gist of the method: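 Uncoated Transwell chambers, 8 μm pore. 5×10⁴ HeLa cells seeded in upper chamber with compound (1 μM) in RPMI1640 containing 1% FBS; 10% FBS below as chemoattractant. 24 h at 37 °C; upper-side cells removed, membrane methanol-fixed 10 min, 0.5% crystal violet stained, migrated cells counted under inverted microscope.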

For data set [16], the system named is H22. Kind of data set: Antitumor activity against […] xenografted in Kunming mouse assessed as increase in mouse survival rate at 100 mg/kg/day, ig once daily for 10 days relative to control. It counts as functional. Summed up:
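Female Kunming mice (20±2 g, 4–6 weeks), randomized 10 per group, were inoculated subcutaneously with H22 cells (4 × 10⁷/mL) on day 0. Dosing was intragastric, once daily for ten days, with a PBS/5% DMSO vehicle group and a positive-control group. Body weight was recorded before each dose, and survival was checked daily. Mean survival time was compared with vehicle.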
For orientation: In xenograft studies the graft and the host belong to different species.

Data set [17] has as its system Mus musculus. Put plainly: Toxicity in Kunming mouse xenografted with […] assessed as increase in body weight at 100 mg/kg/day, ig once daily for 10 days. Type of data set: organism-based. Conditions: in vivo, po, 240 h. The gist of the method:
(§3)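 Female Kunming mice (20±2 g, 4–6 weeks), 10 per group, inoculated subcutaneously with H22 cells (4×10⁷/mL) on day 0. Compound 100 mg/kg/day given intragastrically once daily for 10 days; vehicle PBS with 5% DMSO. Body weight recorded before each dose; survival monitored daily.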

The subject of data set [18] is HeLa. Put plainly: Antimigratory activity against human HeLa cells assessed as reduction in wound closure at 1 uM by inverted microscopic method. The following applies: TDE = time-dependent effect. It counts as functional, cell-based. The gist of the method: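 2×10⁵ HeLa cells per well grown to confluence; pipette tip scratch made, cells treated with 1 μM compound and allowed to migrate; wound imaged by inverted microscope at 0, 12, 24 and 48 h, wound closure quantified.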

The test system of data set [19] is Mus musculus. Kind of data set: Toxicity in Kunming mouse xenografted with […] assessed as decrease in body weight at 100 mg/kg/day, ig once daily for 10 days. Conditions: in vivo, po, 240 h. It counts as organism-based. Summed up:
as §3

The source made the active and inactive calls. No cut-off for these calls is given here. Bounds are passed on as bounds.

Chain of Matrix metalloproteinase-9 (P14780 whole entry): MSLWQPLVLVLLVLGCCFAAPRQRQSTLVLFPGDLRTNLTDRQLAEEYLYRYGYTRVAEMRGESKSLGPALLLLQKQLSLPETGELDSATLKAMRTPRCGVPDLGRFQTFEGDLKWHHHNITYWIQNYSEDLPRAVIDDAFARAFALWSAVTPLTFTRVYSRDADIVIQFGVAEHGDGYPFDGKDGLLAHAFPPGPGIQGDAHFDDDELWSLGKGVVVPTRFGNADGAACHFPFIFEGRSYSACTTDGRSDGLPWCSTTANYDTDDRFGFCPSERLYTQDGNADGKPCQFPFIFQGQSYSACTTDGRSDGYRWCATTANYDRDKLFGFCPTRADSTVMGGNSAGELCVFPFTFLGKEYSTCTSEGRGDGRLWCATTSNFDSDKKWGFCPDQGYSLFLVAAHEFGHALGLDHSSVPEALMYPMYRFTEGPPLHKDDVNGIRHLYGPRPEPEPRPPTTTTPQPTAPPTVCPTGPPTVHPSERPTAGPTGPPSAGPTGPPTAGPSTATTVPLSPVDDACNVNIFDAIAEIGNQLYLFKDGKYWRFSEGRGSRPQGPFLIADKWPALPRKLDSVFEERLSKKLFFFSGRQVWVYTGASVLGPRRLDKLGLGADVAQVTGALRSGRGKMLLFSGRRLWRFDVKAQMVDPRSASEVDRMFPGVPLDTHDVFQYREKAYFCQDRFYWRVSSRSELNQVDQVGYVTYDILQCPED
Chain of 72 kDa type IV collagenase (P08253 whole entry, the tested form may be a part): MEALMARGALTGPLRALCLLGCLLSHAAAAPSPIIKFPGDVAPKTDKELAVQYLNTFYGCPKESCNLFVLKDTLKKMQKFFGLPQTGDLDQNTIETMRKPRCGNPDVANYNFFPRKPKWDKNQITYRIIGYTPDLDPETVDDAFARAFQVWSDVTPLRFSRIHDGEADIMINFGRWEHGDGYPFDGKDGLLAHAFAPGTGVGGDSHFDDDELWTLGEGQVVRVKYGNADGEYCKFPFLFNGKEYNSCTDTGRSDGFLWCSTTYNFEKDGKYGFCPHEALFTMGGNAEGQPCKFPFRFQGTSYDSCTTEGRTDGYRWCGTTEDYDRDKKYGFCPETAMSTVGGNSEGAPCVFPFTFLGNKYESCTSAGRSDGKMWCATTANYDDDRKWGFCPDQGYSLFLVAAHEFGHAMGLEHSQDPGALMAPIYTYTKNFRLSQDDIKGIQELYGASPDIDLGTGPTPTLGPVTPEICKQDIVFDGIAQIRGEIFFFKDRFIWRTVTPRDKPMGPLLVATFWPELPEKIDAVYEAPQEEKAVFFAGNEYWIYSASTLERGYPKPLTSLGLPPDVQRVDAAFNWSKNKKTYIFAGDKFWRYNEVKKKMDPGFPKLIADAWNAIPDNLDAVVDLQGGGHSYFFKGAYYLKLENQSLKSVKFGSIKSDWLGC

As for `O=C(N[C@H]1C[C@@H](C(=O)NO)N(S(=O)(=O)c2ccc(Oc3ccccc3)cc2)C1)c1cccc2no[n+]([O-])c12`, the IC50 in [1] was found to be 0.182 µM; in [2], 0.242 µM; in data set [3], 21.5 µM; in [4], 8.26 µM; in [5], 7.24 µM; in [6], 4.58 µM. Also, the IC50 came out at 13 µM in data set [7] and 4.19 µM in data set [8]. The result in [9], in data set [10] and in [12] was Active. The compound further yielded a CC50 at 48 h in data set [11] of 37.2 µM. Also, the outcome in data set [13] was inactive. The Nitrite concentration in data set [14] stood at 27.87 µM.

As for `COc1ccc(/C=C/C(=O)N2C[C@@H](NC(=O)c3cccnc3)C[C@H]2C(=O)NO)cc1OC`, the IC50 in data set [1] was 0.266 µM; in data set [2] it was 0.36 µM; in [3], 78.2 µM; in [4] it was greater than 200 µM; in data set [5], 185 µM; in [6] it was greater than 200 µM. For the same compound, the IC50 in data set [7] and in data set [8] was greater than 200 µM throughout. Also, the outcome in data set [9], in data set [10], in data set [15], in [12], in [13] and in [16] was Active. In addition, in data set [11], the CC50 at 48 h amounted to 39.8 µM. In data set [17], the Activity entry was “Toxic”.

For `COc1ccc(/C=C/C(=O)N2C[C@@H](NC(=O)c3ccc4no[n+]([O-])c4c3)C[C@H]2C(=O)NO)cc1OC`, the IC50 in [1] amounted to 0.345 µM; in data set [2], 0.388 µM; in data set [3], 13.2 µM; in [4], 14.1 µM; in [5], 6.49 µM; in data set [6], 4.61 µM. Further, the IC50 in data set [7] amounted to 10.7 µM; in data set [8], 9.81 µM. Further, the outcome in data set [9], in [10], in [12] and in data set [13] was Active. The CC50 at 48 h in [11] was 36.3 µM. In addition, the Nitrite concentration in [14] was 33.11 µM.

`O=C(N[C@H]1C[C@@H](C(=O)NO)N(S(=O)(=O)c2ccc(Oc3ccccc3)cc2)C1)c1ccc2no[n+]([O-])c2c1`: the IC50 in data set [1] amounted to 0.102 µM; in data set [2], 0.162 µM; in data set [3], 5.1 µM; in data set [4] it was 7.47 µM; in data set [5], 3.82 µM; in data set [6], 3.56 µM. The figures for the IC50 in data set [7] and in data set [8] were 4.19 µM and 7.01 µM, respectively. Also, the outcome in data set [9], in [10], in data set [15], in data set [12] and in data set [13] was Active. The Activity result was “Tde” in data set [18], 40.48% in data set [16] and “Toxic” in data set [19]. The midpoint of cytotoxicity in data set [11], the CC50 at 48 h, lay at 32.5 µM. In addition, the Nitrite concentration in data set [14] is 34.43 µM.

For the compound `COc1ccc(/C=C/C(=O)N2C[C@@H](NC(=O)c3cccc4no[n+]([O-])c34)C[C@H]2C(=O)NO)cc1OC`, the IC50 in [1] came to 0.414 µM; in [2], 0.524 µM; in [3], 25.6 µM; in data set [4], 17.4 µM; in data set [5], 14.1 µM; in data set [6], 11.2 µM. For the same compound, the IC50 in data set [7] was found to be 23.4 µM; in [8], 16.5 µM. For the same compound, the result in [9], in data set [10] and in data set [12] was Active. Besides, the CC50 at 48 h in data set [11] turned out to be 42.3 µM. In [13], the result was inactive. Besides, in data set [14], the Nitrite concentration came out at 25.51 µM.

For orientation: IC50 means the point on the concentration scale where inhibition reaches its midpoint. For orientation: CC50 means the concentration that lowers cell viability or growth by half.
